Source: ChEMBL document CHEMBL4428107 (Bioorg Med Chem, 2016)

Legend:
[1] = biological target: T1, Histone deacetylase 2 (Homo sapiens, UniProt Q92769); experiment: Inhibition of recombinant full length C-terminal His-tagged human HDAC2 expressed in baculovirus expression system using fluorogenic substrate by fluorescence assay
[2] = test system: HuT78; experiment: Antiproliferative activity against human HUT78 cells assessed as reduction in cell viability after 70 hrs by Quanti-blue assay; type: functional; conditions: Homo sapiens, HuT78, 70 h
Procedure, shortened: (§1)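 Quanti-Blue viability kit. HuT-78 and Molt-4 cells were grown in RPMI-1640 and seeded at 10^5 cells/mL. Compounds were screened at 50 μM for 70 h, with detection reagent present for the final 2 h. Fluorescence was read at ex 530/em 590 nm. IC50 from dose-response came from linear regression. Three independent runs.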

[3] = biological target: Histone deacetylase 3/Nuclear receptor corepressor 2 (HDAC3/NCoR2) (Homo sapiens, UniProt O15379); experiment: Inhibition of recombinant full length C-terminal His-tagged human HDAC3/GST-tagged human Ncor2 (395 to 489 residues) expressed in baculovirus expression system using fluorogenic substrate by fluorescence assay
Procedure, shortened: (§2)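 Outsourced HDAC isozyme panel run under proprietary protocols. Each compound was tested at 10 μM and 5 μM, using HDAC substrate 3 at 10 μM, with fluorescence read-out. […] IC50 range was bracketed from % inhibition at the two concentrations.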

[4] = biological target: Histone deacetylase 5 (Homo sapiens, UniProt Q9UQL6); experiment: Inhibition of recombinant C-terminal His-tagged human HDAC5 catalytic domain (656 to 1122 residues) expressed in baculovirus expression system using fluorogenic substrate by fluorescence assay
Procedure, shortened: (§3)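 Outsourced HDAC isozyme panel run under proprietary protocols. Each compound was tested at 10 μM and 5 μM, using Class 2a HDAC substrate at 2 μM, with fluorescence read-out. […] IC50 range was bracketed from % inhibition at the two concentrations.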

[5] = biological target: Protein deacetylase HDAC6 (Homo sapiens, UniProt Q9UBN7); experiment: Inhibition of recombinant full length N-terminal GST-tagged human HDAC6 expressed in baculovirus expression system using fluorogenic substrate by fluorescence assay; procedure, shortened: as §2
[6] = biological target: Histone deacetylase 11 (Homo sapiens, UniProt Q96DB2); experiment: Inhibition of full length recombinant human HDAC11 expressed in baculovirus expression system using fluorogenic substrate by fluorescence assay; procedure, shortened: as §3
[7] = Immunomodulatory activity in human TALL-104 cells assessed as effect on degranulation by measuring augmentation of CD3-stimulated anti-LAMP fluorescence at 100 uM preincubated for 30 mins followed by anti-LAMP addition and incubated for 50 mins in the dark by flow cytometric analysis relative to control; type: functional
[8] = test system: MCF7; experiment: Antiproliferative activity against human MCF7 cells assessed as reduction in cell viability after 72 hrs by MTS-PMS assay; conditions: MCF7, 72 h
[9] = biological target: Polyamine deacetylase HDAC10 (Homo sapiens, UniProt Q969S8); experiment: Inhibition of recombinant N-terminal FLAG-tagged human HDAC10 (2 to 631 residues) expressed in baculovirus expression system using fluorogenic substrate by fluorescence assay; procedure, shortened: as §2
[10] = test system: MOLT-4; experiment: Antiproliferative activity against human MOLT4 cells assessed as reduction in cell viability after 70 hrs by Quanti-blue assay; type: functional; conditions: Homo sapiens, MOLT-4, 70 h; procedure, shortened: as §1
[11] = test system: HCT-116; experiment: Antiproliferative activity against human HCT116 cells assessed as reduction in cell viability after 72 hrs by MTS-PMS assay; type: functional; conditions: Homo sapiens, HCT-116, 72 h
Procedure, shortened: (§4)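 MTS-PMS viability test. Cells were seeded at 3,000/well and left 24 h at 37 °C, 5% CO2, then exposed to compound for 72 h. Screening was at 50 μM for HCT116 and MCF-7 and […], with final DMSO ≤1%. MTS:PMS was mixed 20:1, added for 3 h, and absorbance read at 490 nm. At least two independent runs were done, each in triplicate.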

[12] = biological target: Histone deacetylase 8 (Homo sapiens, UniProt Q9BY41); experiment: Inhibition of recombinant full length C-terminal His-tagged human HDAC8 expressed in baculovirus expression system using fluorogenic substrate by fluorescence assay; procedure, shortened: as §3
[13] = biological target: Histone deacetylase 7 (Homo sapiens, UniProt Q8WUI4); experiment: Inhibition of recombinant N-terminal GST-tagged human HDAC7 (518 to end residues) expressed in baculovirus expression system using fluorogenic substrate by fluorescence assay; procedure, shortened: as §3
[14] = biological target: T1, Histone deacetylase 2; experiment: Inhibition of full length recombinant human HDAC2 expressed in baculovirus expression system using fluorogenic peptide RHKK(Ac) as substrate by fluorescence assay
[15] = biological target: Histone deacetylase 4 (Homo sapiens, UniProt P56524); experiment: Inhibition of recombinant C-terminal His-tagged/N-terminal GST-tagged human HDAC4 (627 to 1084 residues) expressed in baculovirus expression system using fluorogenic substrate by fluorescence assay; procedure, shortened: as §3
[16] = biological target: Histone deacetylase 1 (Homo sapiens, UniProt Q13547); experiment: Inhibition of recombinant full length C-terminal FLAG-tagged/C-terminal His-tagged human HDAC1 using fluorogenic substrate by fluorescence assay; procedure, shortened: as §2
[17] = test system: MDA-MB-231; experiment: Antiproliferative activity against human MDA-MB-231 cells assessed as reduction in cell viability after 72 hrs by MTS-PMS assay; type: functional; conditions: MDA-MB-231, 72 h; procedure, shortened: as §4
[18] = biological target: Histone deacetylase 9 (Homo sapiens, UniProt Q9UKV0); experiment: Inhibition of recombinant C-terminal His-tagged human HDAC9 (604 to 1066 residues) expressed in baculovirus expression system using fluorogenic substrate by fluorescence assay; procedure, shortened: as §3
[19] = Antiproliferative activity against human PBMC assessed as reduction in cell viability after 70 hrs by Quanti-blue assay; type: cell-based
Procedure, shortened: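 QB fluorescence viability assay; hPBMCs purified by density centrifugation from purchased human blood, stored frozen, resuspended in RPMI-1640 with 10% heat-inactivated FBS, HEPES, pyruvate, non-essential amino acids and BME; seeded at 10^6 cells/mL. Compounds at 50 μM, 70 h plus 2 h with detection reagent; λex 530/λem 590 nm. Three independent repeats.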

T1 sequence (Q92769 whole entry): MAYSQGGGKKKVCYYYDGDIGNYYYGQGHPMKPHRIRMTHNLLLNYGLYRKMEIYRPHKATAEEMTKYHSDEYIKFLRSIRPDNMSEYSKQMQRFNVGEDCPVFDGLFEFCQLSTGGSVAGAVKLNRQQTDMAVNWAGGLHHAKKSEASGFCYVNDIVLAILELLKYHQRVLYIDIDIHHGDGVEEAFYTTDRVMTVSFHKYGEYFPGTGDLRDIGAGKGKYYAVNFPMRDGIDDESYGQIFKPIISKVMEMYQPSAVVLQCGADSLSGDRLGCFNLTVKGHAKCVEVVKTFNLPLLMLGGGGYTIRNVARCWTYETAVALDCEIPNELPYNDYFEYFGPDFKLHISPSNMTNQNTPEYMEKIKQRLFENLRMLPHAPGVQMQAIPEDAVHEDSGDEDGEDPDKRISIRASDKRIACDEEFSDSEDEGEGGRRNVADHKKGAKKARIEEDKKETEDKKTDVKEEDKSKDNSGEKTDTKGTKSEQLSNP
Histone deacetylase 1, sequence (Q13547 whole entry): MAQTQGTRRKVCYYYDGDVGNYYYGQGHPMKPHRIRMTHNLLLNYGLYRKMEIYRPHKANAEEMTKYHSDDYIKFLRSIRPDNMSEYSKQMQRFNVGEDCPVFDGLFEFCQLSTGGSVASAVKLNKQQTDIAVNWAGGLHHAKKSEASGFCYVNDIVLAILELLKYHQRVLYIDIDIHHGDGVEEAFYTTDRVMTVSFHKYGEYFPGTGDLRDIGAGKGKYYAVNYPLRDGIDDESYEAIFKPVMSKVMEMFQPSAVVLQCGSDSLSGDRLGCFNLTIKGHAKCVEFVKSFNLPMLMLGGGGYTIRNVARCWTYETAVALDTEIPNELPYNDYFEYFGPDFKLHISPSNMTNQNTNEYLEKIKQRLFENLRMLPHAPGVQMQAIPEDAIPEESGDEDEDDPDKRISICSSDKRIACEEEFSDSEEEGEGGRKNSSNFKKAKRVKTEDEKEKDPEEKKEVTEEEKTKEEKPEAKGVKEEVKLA
Histone deacetylase 5, sequence (Q9UQL6 whole entry, the tested form may be a part): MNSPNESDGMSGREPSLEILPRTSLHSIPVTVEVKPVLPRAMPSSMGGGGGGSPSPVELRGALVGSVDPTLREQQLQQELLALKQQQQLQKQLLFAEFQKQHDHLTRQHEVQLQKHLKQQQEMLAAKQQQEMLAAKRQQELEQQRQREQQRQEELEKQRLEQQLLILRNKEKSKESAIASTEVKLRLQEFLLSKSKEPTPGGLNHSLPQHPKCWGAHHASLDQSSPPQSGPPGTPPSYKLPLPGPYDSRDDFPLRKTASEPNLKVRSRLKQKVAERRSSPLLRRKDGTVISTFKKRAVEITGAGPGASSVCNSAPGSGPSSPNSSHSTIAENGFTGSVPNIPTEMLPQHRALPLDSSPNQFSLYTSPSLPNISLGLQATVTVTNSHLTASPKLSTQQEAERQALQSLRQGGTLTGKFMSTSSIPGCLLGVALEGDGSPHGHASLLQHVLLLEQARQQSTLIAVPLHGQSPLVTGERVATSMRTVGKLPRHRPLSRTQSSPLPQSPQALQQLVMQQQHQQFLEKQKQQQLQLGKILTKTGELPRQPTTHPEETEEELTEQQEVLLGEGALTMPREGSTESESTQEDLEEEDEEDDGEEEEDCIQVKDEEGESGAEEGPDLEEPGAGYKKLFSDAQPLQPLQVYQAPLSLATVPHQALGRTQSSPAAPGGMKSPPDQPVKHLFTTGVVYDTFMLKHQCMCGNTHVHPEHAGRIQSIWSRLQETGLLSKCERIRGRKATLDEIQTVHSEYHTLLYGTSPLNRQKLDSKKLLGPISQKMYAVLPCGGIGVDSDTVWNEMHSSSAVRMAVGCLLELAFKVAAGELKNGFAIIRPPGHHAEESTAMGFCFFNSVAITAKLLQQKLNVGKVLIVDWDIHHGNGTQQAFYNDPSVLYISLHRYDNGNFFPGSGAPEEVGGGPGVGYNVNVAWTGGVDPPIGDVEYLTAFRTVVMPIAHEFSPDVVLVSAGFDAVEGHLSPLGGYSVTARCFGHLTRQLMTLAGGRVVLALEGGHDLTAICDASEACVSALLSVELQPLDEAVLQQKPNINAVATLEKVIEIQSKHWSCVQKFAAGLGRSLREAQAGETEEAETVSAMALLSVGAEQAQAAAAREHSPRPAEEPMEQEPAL
Histone deacetylase 8, sequence (Q9BY41 whole entry): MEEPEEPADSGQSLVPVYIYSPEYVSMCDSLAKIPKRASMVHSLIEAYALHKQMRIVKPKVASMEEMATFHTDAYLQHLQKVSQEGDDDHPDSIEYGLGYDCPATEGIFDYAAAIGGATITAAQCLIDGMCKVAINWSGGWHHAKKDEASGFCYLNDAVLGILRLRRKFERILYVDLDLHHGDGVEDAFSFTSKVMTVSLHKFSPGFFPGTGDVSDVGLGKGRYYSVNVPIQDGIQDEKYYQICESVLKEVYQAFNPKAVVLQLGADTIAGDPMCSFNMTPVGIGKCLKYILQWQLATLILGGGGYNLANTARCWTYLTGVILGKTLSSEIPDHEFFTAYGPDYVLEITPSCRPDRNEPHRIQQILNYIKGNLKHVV
Histone deacetylase 4, sequence (P56524 whole entry, the tested form may be a part): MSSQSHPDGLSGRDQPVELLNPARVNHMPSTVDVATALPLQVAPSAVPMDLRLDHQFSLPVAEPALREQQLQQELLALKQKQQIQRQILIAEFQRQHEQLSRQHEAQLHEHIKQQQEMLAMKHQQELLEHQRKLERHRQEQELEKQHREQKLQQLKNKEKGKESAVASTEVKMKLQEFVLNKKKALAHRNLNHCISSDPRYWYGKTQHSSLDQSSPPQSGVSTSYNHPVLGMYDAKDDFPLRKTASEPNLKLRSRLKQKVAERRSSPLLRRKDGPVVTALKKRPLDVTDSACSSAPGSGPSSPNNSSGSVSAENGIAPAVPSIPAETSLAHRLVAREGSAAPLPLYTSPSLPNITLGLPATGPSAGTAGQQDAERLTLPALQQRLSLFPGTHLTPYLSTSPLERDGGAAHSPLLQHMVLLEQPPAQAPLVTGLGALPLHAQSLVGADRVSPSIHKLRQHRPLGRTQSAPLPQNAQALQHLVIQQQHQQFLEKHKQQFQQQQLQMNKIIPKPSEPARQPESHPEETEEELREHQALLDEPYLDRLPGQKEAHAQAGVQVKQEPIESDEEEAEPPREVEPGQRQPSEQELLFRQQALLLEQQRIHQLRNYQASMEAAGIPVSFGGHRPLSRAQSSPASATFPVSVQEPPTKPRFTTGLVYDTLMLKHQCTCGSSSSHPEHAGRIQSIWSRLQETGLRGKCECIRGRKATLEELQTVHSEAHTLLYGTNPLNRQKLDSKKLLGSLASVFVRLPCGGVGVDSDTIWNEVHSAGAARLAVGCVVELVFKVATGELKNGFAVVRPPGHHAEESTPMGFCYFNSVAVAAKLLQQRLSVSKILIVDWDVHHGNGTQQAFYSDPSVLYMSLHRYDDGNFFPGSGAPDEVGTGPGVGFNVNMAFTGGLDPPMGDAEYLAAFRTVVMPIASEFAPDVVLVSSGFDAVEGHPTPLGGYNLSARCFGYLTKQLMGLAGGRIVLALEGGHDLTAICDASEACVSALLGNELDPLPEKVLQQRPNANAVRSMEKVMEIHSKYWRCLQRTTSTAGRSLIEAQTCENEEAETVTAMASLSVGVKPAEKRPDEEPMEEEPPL
Histone deacetylase 9, sequence (Q9UKV0 whole entry, the tested form may be a part): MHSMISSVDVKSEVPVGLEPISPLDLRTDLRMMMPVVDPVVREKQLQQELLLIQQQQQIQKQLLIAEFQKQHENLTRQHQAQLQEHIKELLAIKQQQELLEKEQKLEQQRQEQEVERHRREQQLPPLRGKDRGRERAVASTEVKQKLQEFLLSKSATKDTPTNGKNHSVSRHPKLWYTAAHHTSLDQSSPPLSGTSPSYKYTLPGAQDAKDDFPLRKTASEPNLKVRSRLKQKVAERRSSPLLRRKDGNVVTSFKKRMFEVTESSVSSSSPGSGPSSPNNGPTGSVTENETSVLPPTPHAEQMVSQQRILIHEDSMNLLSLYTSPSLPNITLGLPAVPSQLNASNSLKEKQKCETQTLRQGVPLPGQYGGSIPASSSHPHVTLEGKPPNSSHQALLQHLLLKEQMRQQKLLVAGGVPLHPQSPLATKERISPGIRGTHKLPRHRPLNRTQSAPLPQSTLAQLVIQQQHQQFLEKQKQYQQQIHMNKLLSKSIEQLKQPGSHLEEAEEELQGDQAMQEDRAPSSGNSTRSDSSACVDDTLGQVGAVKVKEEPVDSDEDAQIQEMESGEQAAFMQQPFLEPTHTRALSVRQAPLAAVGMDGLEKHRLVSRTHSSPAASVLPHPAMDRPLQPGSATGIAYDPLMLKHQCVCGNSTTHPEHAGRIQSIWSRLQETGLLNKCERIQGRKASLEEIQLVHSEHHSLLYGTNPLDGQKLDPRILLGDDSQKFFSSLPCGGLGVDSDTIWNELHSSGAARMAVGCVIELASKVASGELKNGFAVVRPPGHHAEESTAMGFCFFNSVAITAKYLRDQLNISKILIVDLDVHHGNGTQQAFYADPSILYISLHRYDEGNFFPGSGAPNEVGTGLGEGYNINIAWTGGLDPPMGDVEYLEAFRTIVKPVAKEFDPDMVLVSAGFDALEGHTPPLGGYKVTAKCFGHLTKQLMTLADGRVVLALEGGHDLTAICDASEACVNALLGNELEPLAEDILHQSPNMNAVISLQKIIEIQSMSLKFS
Histone deacetylase 11, sequence (Q96DB2 whole entry): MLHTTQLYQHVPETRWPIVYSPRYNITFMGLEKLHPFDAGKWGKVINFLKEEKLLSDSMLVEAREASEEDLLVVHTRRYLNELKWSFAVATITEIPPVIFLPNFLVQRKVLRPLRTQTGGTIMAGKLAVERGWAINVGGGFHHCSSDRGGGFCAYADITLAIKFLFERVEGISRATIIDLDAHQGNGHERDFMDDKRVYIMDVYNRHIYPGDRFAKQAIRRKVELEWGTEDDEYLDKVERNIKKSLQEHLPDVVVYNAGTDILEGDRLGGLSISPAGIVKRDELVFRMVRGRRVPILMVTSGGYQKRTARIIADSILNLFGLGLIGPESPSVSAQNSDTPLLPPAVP

SMILES	IC50 [1] [µM]	GI50 [2] [µM]	IC50 [3] [µM]	IC50 [4] [µM]	IC50 [5] [µM]	IC50 [6] [µM]	Activity [7] [%]	GI50 [8] [µM]	IC50 [9] [µM]	GI50 [10] [µM]	GI50 [11] [µM]	IC50 [12] [µM]	IC50 [13] [µM]	IC50 [14] [µM]	IC50 [15] [µM]	IC50 [16] [µM]	GI50 [17] [µM]	IC50 [18] [µM]	GI50 at 70 h [19] [µM]
O=C(CCCC(=O)NCCc1ccccc1)NO	5 to 10	> 50	5 to 10	> 10	< 5	5 to 10	113	> 50	5 to 10	> 50	> 50	5 to 10	> 10	> 1	5 to 10	5 to 10	> 50	5 to 10	> 50
O=C(CCCNC(=O)N1CCCC1=O)NCCc1ccccc1	–	> 50	–	–	–	–	95	> 50	–	> 50	> 50	–	–	> 1	–	–	> 50	–	> 50
CCOC(=O)NCCCC(=O)OCCc1ccccc1	–	> 50	–	–	–	–	88	> 50	–	> 50	> 50	–	–	> 1	–	–	> 50	–	> 50
O=C(CCCNC(=S)N1CCCC1=O)NCCc1ccccc1	–	> 50	–	–	–	–	94	> 50	–	> 50	> 50	–	–	> 1	–	–	> 50	–	> 50
CCOC(=O)NCCC(=O)NCCCCc1ccccc1	–	> 50	–	–	–	–	83	> 50	–	> 50	> 50	–	–	> 1	–	–	> 50	–	> 50
CCOC(=O)NCCCCCC(=O)NCCc1ccccc1	–	> 50	–	–	–	–	98	> 50	–	> 50	> 50	–	–	> 1	–	–	> 50	–	> 50
CCOC(=O)NCC(=O)NCCCCc1ccccc1	–	> 50	–	–	–	–	81	> 50	–	> 50	> 50	–	–	> 1	–	–	> 50	–	> 50
CCSC(=O)NCCCC(=O)NCCc1ccccc1	–	> 50	–	–	–	–	76	> 50	–	> 50	> 50	–	–	> 1	–	–	> 50	–	> 50
CCOC(=O)NCCCC(=O)NCCc1cccc(Cl)c1	–	> 50	–	–	–	–	75	> 50	–	> 50	> 50	–	–	> 1	–	–	> 50	–	> 50
CCOC(=S)NCCCC(=O)NCCc1ccccc1	–	> 50	–	–	–	–	105	> 50	–	> 50	> 50	–	–	> 1	–	–	> 50	–	> 50
CC(C)(C)OC(=O)NCCCC(=O)NCCc1ccccc1	–	> 50	–	–	–	–	82	> 50	–	> 50	> 50	–	–	> 1	–	–	> 50	–	> 50
O=C(CCCNC(=O)OCCF)NCCc1ccccc1	–	> 50	–	–	–	–	92	> 50	–	> 50	> 50	–	–	> 1	–	–	> 50	–	> 50
O=C(CCCNC(=O)c1ccccc1)NCCc1ccccc1	–	> 50	–	–	–	–	85	> 50	–	> 50	> 50	–	–	> 1	–	–	> 50	–	> 50
CCCCOC(=O)NCCCC(=O)NCCc1ccccc1	–	> 50	–	–	–	–	101	> 50	–	> 50	> 50	–	–	> 1	–	–	> 50	–	> 50
O=C(CCCNC(=O)OCc1ccccc1)NCCc1ccccc1	–	> 50	–	–	–	–	79	> 50	–	> 50	> 50	–	–	> 1	–	–	> 50	–	> 50
CCNC(=O)NCCCC(=O)NCCc1ccccc1	–	> 50	–	–	–	–	106	> 50	–	> 50	> 50	–	–	> 1	–	–	> 50	–	> 50
CCOC(=O)NCCCC(=O)Nc1ccc(O[Si](C)(C)C(C)(C)C)cc1	–	> 50	–	–	–	–	171	13.8	–	> 50	> 50	–	–	> 1	–	–	> 50	–	> 50
CCOC(=O)NCCCC(=O)NCCc1ccc(Cl)cc1	–	> 50	–	–	–	–	85	> 50	–	> 50	> 50	–	–	> 1	–	–	> 50	–	> 50
CCOC(=O)NCCCC(=O)Nc1nccs1	–	> 50	–	–	–	–	91	> 50	–	> 50	> 50	–	–	> 1	–	–	> 50	–	> 50
CC(C)(C)CC(=O)NCCCC(=O)NCCc1ccccc1	–	> 50	–	–	–	–	73	> 50	–	> 50	> 50	–	–	> 1	–	–	> 50	–	> 50
CCOC(=O)NCCCCC(=O)NCCc1ccccc1	–	> 50	–	–	–	–	83	> 50	–	> 50	> 50	–	–	> 1	–	–	> 50	–	> 50
CCCC(=O)NCCCC(=O)NCCc1ccccc1	–	> 50	–	–	–	–	101	> 50	–	> 50	> 50	–	–	> 1	–	–	> 50	–	> 50
CCOC(=O)NCCCC(=O)N[C@@H](Cc1ccccc1)C(=O)OC	–	> 50	–	–	–	–	90	> 50	–	> 50	> 50	–	–	> 1	–	–	> 50	–	> 50
CCOC(=O)NCCC(=O)NCCc1ccccc1	–	> 50	–	–	–	–	91	> 50	–	> 50	> 50	–	–	> 1	–	–	> 50	–	> 50
C#CCOC(=O)NCCCC(=O)NCCc1ccccc1	–	> 50	–	–	–	–	105	> 50	–	> 50	> 50	–	–	> 1	–	–	> 50	–	> 50
CCOC(=O)NCCc1ccccc1	–	> 50	–	–	–	–	90	> 50	–	> 50	> 50	–	–	> 1	–	–	> 50	–	> 50
